Data: publication PMC2846993 (Biochimica et biophysica acta, 2010)
Values joined by “and” are separate entries in the source; they are usually repeats but may differ in a detail not shown here. Equal values may be shown once.

How the values were obtained:
[1] = target: T1, Glu^1-Pg activation by uPA (Homo sapiens, UniProt P00747); assay: uPA-catalyzed Pg activation, chromogenic substrate S-2251; type: biochemical; conditions: 1 mM 6-AHA
Glu^1-Pg = conditions: saturating amounts of 6-AHA, Cl^−-containing buffer; ref [14],[19],[20]; cited from earlier work
[2] = target: T1, Glu^1-Pg activation by uPA; conditions: 6-AHA, acetate buffer; ref [34]; cited from earlier work
[3] = target: Wild type (wt) human Glu^1-Pg (plasminogen) (human); assay: SPR
[4] = target: Glu^1-Pg activation by SK (Homo sapiens, UniProt P00747); assay: SK-mediated; type: biochemical, human Glu^1-Pg; SK from Streptococcus equisimilis
[5] = Sedimentation equilibrium / self-association; type: physicochemical; conditions: PAM 22 μM, 20 °C, representative scan at 15,000 rpm
Summary of the method: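 Test protein at 22 μM final in 10 mM HEPES/100 mM NaCl, pH 7.4, at 20 °C. Centrifuged at 10,000 and 15,000 rpm. Apparent molecular weight came from a global fit of three scans at both speeds. Radius vs absorbance was simulated for the purely monomeric protein.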

T1 sequence (P00747 20-810 limits assumed): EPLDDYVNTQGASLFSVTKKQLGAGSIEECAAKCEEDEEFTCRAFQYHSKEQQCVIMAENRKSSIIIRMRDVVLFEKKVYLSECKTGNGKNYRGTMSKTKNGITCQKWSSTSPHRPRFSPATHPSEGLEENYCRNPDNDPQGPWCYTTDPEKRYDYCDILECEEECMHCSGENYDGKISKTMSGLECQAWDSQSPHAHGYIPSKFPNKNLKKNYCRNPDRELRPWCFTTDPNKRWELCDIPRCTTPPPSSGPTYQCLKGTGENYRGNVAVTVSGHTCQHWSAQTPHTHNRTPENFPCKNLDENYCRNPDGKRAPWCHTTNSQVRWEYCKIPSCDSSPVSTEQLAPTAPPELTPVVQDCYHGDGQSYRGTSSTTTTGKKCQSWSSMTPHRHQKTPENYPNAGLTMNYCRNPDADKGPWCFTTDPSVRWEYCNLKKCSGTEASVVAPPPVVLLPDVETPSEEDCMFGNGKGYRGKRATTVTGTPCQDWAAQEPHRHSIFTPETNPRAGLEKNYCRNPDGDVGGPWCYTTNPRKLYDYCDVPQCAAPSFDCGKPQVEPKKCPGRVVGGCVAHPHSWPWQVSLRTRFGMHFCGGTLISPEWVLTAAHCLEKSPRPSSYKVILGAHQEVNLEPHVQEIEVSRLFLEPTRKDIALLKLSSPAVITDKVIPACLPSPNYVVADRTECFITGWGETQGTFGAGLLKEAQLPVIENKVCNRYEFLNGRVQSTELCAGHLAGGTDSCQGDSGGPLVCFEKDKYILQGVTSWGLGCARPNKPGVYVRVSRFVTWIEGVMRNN

Compound | Kd [3] | koff [3] [s⁻¹] | kon [3] [M⁻¹ s⁻¹] | also measured
NCCCCCC(=O)O [6-AHA, 6-aminohexanoic acid] | – | – | – | rate enhancement of uPA-catalyzed Pm generation ([1]; Cl^− buffer (data not shown)): 2.2 fold; rate enhancement of uPA-catalyzed Pm generation ([1]; acetate buffer (data not shown)): 1.1 fold; decrease in sedimentation coefficient (S°20,w) of Pg (Glu^1-Pg): approximately 1 unit; increase in Pg conversion by uPA [2]: 1.2 fold
Wt-PAM (Pg-binding group A streptococcal M-like protein, GAS strain NS13) (from UniProt P49054 30-384) (natural protein) | 0.023 µM and 0.033 µM | 0.0079 | 340000 | –
wt-PAM: Pg-binding group A streptococcal M-like protein, GAS strain NS13, full-length wild type (VEKLTADAELQRLKNERHEEAELERLKSEY) | – | – | – | increase in SK-mediated Pg activation rate ([4]; 20 nM PAM, Pg 80 nM, equimolar SK, 10 mM HEPES/100 mM NaCl, pH 7.4): 3.6 fold; enhancement in Pg conversion rate by SK ([4]; 500 nM PAM, Cl^− buffer (data not shown)): 220 fold; apparent molecular weight (Mw,app), self-association [5]: 71600
R^101A/H^102A PAM (RH-PAM) (from UniProt P49054 30-384) (natural protein) | 0.424 µM and 0.731 µM | 0.014 | 33000 | –
K^98A/R^101A/H^102A/E^104A/K^111A PAM (KRHEK-PAM) (from UniProt P49054 30-384) (natural protein) | 0.05 µM | 0.017 | 340000 | –
K^98A/K^111A PAM (KK-PAM) (from UniProt P49054 30-384) (natural protein) | 0.038 µM and 0.044 µM | 0.0095 | 250000 | –
